Measured values: ChEMBL document CHEMBL3045637, “Highly variable insect control efficacy of Tephrosia vogelii chemotypes” (2012)
≈ marks a conversion by molar mass, not a printed value. Calls of active or inactive are those of the source. The rule behind the calls is not given here.

Experiments:
Callosobruchus maculatus [1] = assay: Insecticidal activity against adult Callosobruchus maculatus assessed reduction mean survival fraction measured 72 hr post dose (reference value: 4.4 +/- 0.31 mean survival fraction); type: functional
Callosobruchus maculatus [2] = assay: Insecticidal activity against adult Callosobruchus maculatus assessed mean survival fraction ratio at 100 ppm measured 72 hr post dose (reference value: 4.4 +/- 0.31 mean survival fraction); type: functional
Callosobruchus maculatus [3] = assay: Insecticidal activity against adult Callosobruchus maculatus assessed mean survival fraction ratio at 10 ppm measured 72 hr post dose (reference value: 4.4 +/- 0.31 mean survival fraction); type: functional
Callosobruchus maculatus [4] = assay: Insecticidal activity against adult Callosobruchus maculatus assessed mean survival fraction ratio at 500 ppm measured 72 hr post dose (reference value: 4.4 +/- 0.31 mean survival fraction); type: functional
Callosobruchus maculatus [5] = assay: Inhibition of F1 generation emergence in adult Callosobruchus maculatus grown on compound pre-treated cowpea seeds assessed as reduction in adult emergence at 10 to 500 ppm measured over 2 weeks from start of F1 emergence; type: functional, organism-based
How it was run: (§1)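 Compounds in acetone at 500, 100 and 10 ppm were coated onto cowpea seed by rotary evaporation (5 mL per 25 g) and air-dried 1 h. 5 g of treated seed went in a vial with 5 mated females, 2–3 days old, 5 replicates per treatment. Females were removed at 72 h and eggs counted. F1 emergence was counted from day 25 over two weeks. Means compared by ANOVA with SNK or LSD.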

Callosobruchus maculatus [6] = assay: Inhibition of oviposition in adult Callosobruchus maculatus grown on compound pre-treated cowpea seeds assessed as reduction in number of eggs at 10 to 500 ppm measured after 72 hr; type: functional, organism-based; how it was run: as §1

COc1cc2c(cc1OC)[C@]1(O)C(=O)c3ccc4c(c3O[C@@H]1CO2)C1C(O4)C1(C)C (some centres undefined) [SARCOLOBINE]
LC50 (Callosobruchus maculatus [1]): < 10 µg/mL | Ratio (Callosobruchus maculatus [2]): 1.4 | Ratio (Callosobruchus maculatus [3]): 2 | Ratio (Callosobruchus maculatus [4]): 0.6

COc1cc2c(cc1OC)[C@@H]1C(=O)c3ccc4c(c3O[C@@H]1CO2)C=CC(C)(C)O4 [DEGUELIN]
LC50 (Callosobruchus maculatus [1]): < 10 µg/mL | inhibition (Callosobruchus maculatus [5]): Active | Ratio (Callosobruchus maculatus [2]): 1.4 | inhibition (Callosobruchus maculatus [6]): Active | Ratio (Callosobruchus maculatus [3]): 2.6 | Ratio (Callosobruchus maculatus [4]): 0.9

COc1cc2c(cc1OC)[C@@H]1C(=O)c3c(O)cc4c(c3O[C@@H]1CO2)C=CC(C)(C)O4 [TOXICAROL]
LC50 (Callosobruchus maculatus [1]): < 10 µg/mL | Ratio (Callosobruchus maculatus [2]): 2.2 | Ratio (Callosobruchus maculatus [3]): 2.2 | Ratio (Callosobruchus maculatus [4]): 2.2

C=C(C)[C@H]1Cc2c(ccc3c2O[C@@H]2COc4cc(OC)c(OC)cc4[C@@H]2C3=O)O1 [ROTENONE]
LC50 (Callosobruchus maculatus [1]): < 10 µg/mL | inhibition (Callosobruchus maculatus [5]): Active | Ratio (Callosobruchus maculatus [2]): 0.7 | inhibition (Callosobruchus maculatus [6]): Active | Ratio (Callosobruchus maculatus [3]): 1 | Ratio (Callosobruchus maculatus [4]): 0.4

COc1cc2c(cc1OC)[C@]1(O)C(=O)c3ccc4c(c3O[C@@H]1CO2)C=CC(C)(C)O4 [TEPHROSIN]
LC50 (Callosobruchus maculatus [1]): 200 µg/mL (≈ 487 µM) | inhibition (Callosobruchus maculatus [5]): Active | Ratio (Callosobruchus maculatus [2]): 2.3 | inhibition (Callosobruchus maculatus [6]): Active | Ratio (Callosobruchus maculatus [3]): 2.9 | Ratio (Callosobruchus maculatus [4]): 1.8

COc1cc2c(c3c1C(=O)C[C@@H](c1ccccc1)O3)C=CC(C)(C)O2 [OBOVATIN 5-METHYL ETHER]
Ratio (Callosobruchus maculatus [2]): 4.2 | Ratio (Callosobruchus maculatus [3]): 3.8 | Ratio (Callosobruchus maculatus [4]): 4.2
